Source: ChEMBL document CHEMBL1132260, “Antitumor agents. 194. Synthesis and biological evaluations of 4-beta-mono-, -di-, and -trisubstituted aniline-4'-O-demethyl-podophyllotoxin and related compounds with improved pharmacological profiles” (J Med Chem, 1999)

What was measured:
[1] = test system: HCT-8; test: The compound was tested for tumor cell growth inhibitory activity against human ileocecal carcinoma (HCT-8) cell line; format: functional; conditions: HCT-8, read-out: ED50
Procedure, shortened: (§1)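 For the SRB growth assay, cells were grown in RPMI-1640 with 10% FBS and kanamycin at 37 °C under 5% CO2. Drug exposure was 3 days, with DMSO ≤2% final. Absorbance was read at 562 nm. ED50 (50% absorbance reduction vs untreated) was interpolated from dose–response data. Tests were run in triplicate.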

[2] = test system: CAKI-1; test: The compound was tested for tumor cell growth inhibitory activity against human renal cancer(CAKI-1) cell line; format: functional; conditions: CAKI-1, read-out: ED50; procedure, shortened: as §1
[3] = test system: KB; test: Cellular protein-DNA complex breaking activity against KB cells labeled with tritiated thymidine.; format: functional, Homo sapiens
Procedure, shortened: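 KB cells were labelled overnight with tritiated thymidine, chased 2 h, then exposed in triplicate to test agent for 1 h. Protein–DNA complexes were read as potassium-SDS precipitable radioactivity and expressed as fold over untreated control.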

[4] = target: T1, DNA topoisomerase II (Homo sapiens) (UniProt P11388+Q02880); test: The compound was tested for inhibitory activity against human DNA topoisomerase II; format: protein assay
Procedure, shortened: (§2)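 Human topoisomerase II (p170 isoform, 0.25 U) was assayed by P4 DNA unknotting. The buffer was 50 mM Tris-HCl pH 7.5, 100 mM KCl, 10 mM MgCl2, 0.5 mM DTT, 0.5 mM EDTA and 1 mM ATP, with BSA. Reactions ran 1 h at 37 °C, were stopped with SDS-sucrose, then run on 0.7% agarose and stained with ethidium bromide. Inhibition was scored by eye. IC100 is the concentration giving complete inhibition.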

[5] = test system: KB; test: The compound was tested for tumor cell growth inhibitory activity against human KB-7d cell line resistant to etoposide; format: functional; conditions: read-out: ED50 (the source's name); procedure, shortened: as §1
[6] = test system: KB; test: The compound was tested for tumor cell growth inhibitory activity against human KB-vin20c cell line resistant to vincristine; format: functional; conditions: read-out: ED50 (the source's name); procedure, shortened: as §1
[7] = test system: A549; test: The compound was tested for tumor cell growth inhibitory activity against human lung carcinoma (A549) cell line.; format: functional; conditions: A549, read-out: ED50; procedure, shortened: as §1
[8] = target: T1, DNA topoisomerase II (Homo sapiens); test: The compound was tested for inhibitory activity against human DNA topoisomerase-2.; format: protein assay; procedure, shortened: as §2
[9] = The compound was tested for cytotoxic activity against KB cell line by clonogenic cell survival assay.; format: cell-based; conditions: human, KB cells; read-out: LD50 (the source's name)
Procedure, shortened: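 KB cells were exposed to a range of concentrations for 3 h, then replated. Colony formation and plating efficiency were counted. LD50 (50% fall in plating efficiency vs untreated control) was read graphically. There were three independent experiments.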

[10] = test system: KB; test: The compound was tested for tumor cell growth inhibitory activity against human etoposide (KB-7d) cell line.; format: functional; conditions: read-out: ED50 (the source's name); procedure, shortened: as §1
[11] = test system: MCF7; test: The compound was tested for tumor cell growth inhibitory activity against human breast cancer (MCF-7) cell line.; format: functional; conditions: MCF7, read-out: ED50; procedure, shortened: as §1
[12] = test system: Mus musculus; test: The compound was tested for antitumor activity against (P388/0) Leukemia cells in mice. with a dosage of 27.0 mg/kg/dose. activity is expressed as %ILS.; format: functional; conditions: Leukemia cell
Procedure, shortened: (§3)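 The P388/0 leukaemia was implanted ip in female CD2F1 mice. Treatment was iv on a Q4D×3 schedule, injected at 0.1 cm³/10 g body weight. Agents were given in saline or in 10% DMSO/35% PEG 300/5% Tween 80/50% D5W, against a saline control. Median day of death, %ILS and net log change in tumour burden (at end of treatment) were recorded. The work was done at a contract lab.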

[13] = test system: Mus musculus; test: The compound was tested for antitumor activity against (P388/0) Leukemia cells in mice. with a dosage of 10.0 mg/Kg/dose. activity is expressed as net log change in tumor burden.; format: functional, Leukemia cell; procedure, shortened: as §3
[14] = test system: Mus musculus; test: The compound was tested for antitumor activity against (P388/0) Leukemia cells in mice. with a dosage of 40.0 mg/Kg/dose. activity is expressed as %ILS.; format: functional; conditions: Leukemia cell; procedure, shortened: as §3
[15] = test system: Mus musculus; test: The compound was tested for antitumor activity against (P388/0) Leukemia cells in mice. with a dosage of 27.0 mg/Kg/dose. activity is expressed as net log change in tumor burden.; format: functional, Leukemia cell; procedure, shortened: as §3
[16] = test system: Mus musculus; test: The compound was tested for antitumor activity against Subcutaneous Mammary Tumor MCF-7 cells. with a dosage of 40.0 mg/Kg/dose. activity is expressed as days to tumor doubling.; format: functional, MCF7
Procedure, shortened: (§4)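 MCF-7 human mammary tumour cells were implanted sc in female athymic nude mice. Dosing was iv on a Q4D×3 schedule at 0.1 cm³/10 g body weight, using saline or a DMSO/PEG 300/Tween 80/D5W vehicle, with a saline control. The endpoint was days to tumour doubling.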

[17] = test system: Mus musculus; test: The compound was tested for antitumor activity against Subcutaneous Mammary Tumor MCF-7 cells. with a dosage of 27.0 mg/Kg/dose. activity is expressed as days to tumor doubling.; format: functional, MCF7; procedure, shortened: as §4
[18] = test system: Mus musculus; test: The compound was tested for antitumor activity against (P388/0) Leukemia cells in mice. with a dosage of 10.0 mg/Kg/dose. activity is expressed as %ILS.; format: functional; conditions: Leukemia cell; procedure, shortened: as §3
[19] = test system: Mus musculus; test: The compound was tested for antitumor activity against (P388/0) Leukemia cells in mice. with a dosage of 27.0 mg/Kg/dose. activity is expressed as median day of death.; format: functional, Leukemia cell; procedure, shortened: as §3
[20] = test system: Mus musculus; test: The compound was tested for antitumor activity against (P388/0) Leukemia cells in mice. with a dosage of 40.0 mg/Kg/dose; format: functional, Leukemia cell; procedure, shortened: as §3
[21] = test system: Mus musculus; test: The compound was tested for antitumor activity against (P388/0) Leukemia cells in mice. with a dosage of 10.0 mg/Kg/dose. activity is expressed as median day of death.; format: functional, Leukemia cell; procedure, shortened: as §3
[22] = test system: Mus musculus; test: The compound was tested for antitumor activity against (P388/0) Leukemia cells in mice. with a dosage of 40.0 mg/Kg/dose. activity is expressed as net log change in tumor burden.; format: functional, Leukemia cell; procedure, shortened: as §3

For `COc1cc([N+](=O)[O-])c(OC)cc1N[C@@H]1c2cc3c(cc2[C@@H](c2cc(OC)c(O)c(OC)c2)[C@H]2C(=O)OC[C@@H]21)OCO3`, the EC50 [1] was > 50 µM, the EC50 [2] was 45 µM and the Complex formation [3] was 4.4%. The IC100 [4] was > 100 µM, the EC50 [5] was 37 µM and the EC50 [6] was 20 µM. For the same molecule, the EC50 [7] was 21.5 µM.

For `COc1ccc(N[C@@H]2c3cc4c(cc3[C@@H](c3cc(OC)c(O)c(OC)c3)[C@H]3C(=O)OC[C@@H]32)OCO4)c([N+](=O)[O-])c1`, the EC50 [1] was 2 µM, the EC50 [2] was 0.63 µM and the IC100 [8] was > 100 µM. For the same molecule, the Complex formation [3] was 15%, the CC50 [9] was > 20 µM and the EC50 [10] was 740 µM. The EC50 [7] was 1.7 µM and the EC50 [11] was 2.5 µM.

For `COc1cc([C@@H]2c3cc4c(cc3[C@@H](Nc3ccc(-c5nc6ccccc6[nH]5)cc3)[C@H]3COC(=O)[C@H]23)OCO4)cc(OC)c1O`, the EC50 [1] was 0.63 µM, the EC50 [2] was 0.35 µM and the Complex formation [3] was 128%. The CC50 [9] was 0.2 µM, the IC100 [4] was 10 µM and the EC50 [5] was 450 µM. The EC50 [6] was 1.4 µM, the EC50 [7] was 0.23 µM and the EC50 [11] was 0.85 µM.

For `COc1ccc([N+](=O)[O-])cc1N[C@@H]1c2cc3c(cc2[C@@H](c2cc(OC)c(O)c(OC)c2)[C@H]2C(=O)OC[C@@H]21)OCO3`, the EC50 [1] was 4.8 µM, the EC50 [2] was 2.5 µM and the IC100 [8] was > 100 µM. For the same molecule, the Complex formation [3] was 12%, the CC50 [9] was > 20 µM and the EC50 [10] was 1800 µM. The EC50 [7] was 2.25 µM and the EC50 [11] was 2.4 µM.

Work on `COc1cc([C@@H]2c3cc4c(cc3[C@@H](Nc3nc5ccccc5[nH]3)[C@H]3COC(=O)[C@H]23)OCO4)cc(OC)c1O` yielded an EC50 [1] of 3.3 µM, an EC50 [2] of 17.5 µM and a Complex formation [3] of 58%. The IC100 [4] was 100 µM, the EC50 [5] was 0.9 µM and the EC50 [6] was 1000 µM. For the same molecule, the EC50 [7] was 3.5 µM.

For `COc1cc([C@@H]2c3cc4c(cc3[C@@H](Nc3ccc(NC(=O)C56CCC(C)(C(=O)O5)C6(C)C)cc3)[C@H]3COC(=O)[C@H]23)OCO4)cc(OC)c1O` (stereo partly drawn), the EC50 [1] was 20 µM, the EC50 [2] was > 1.25 µM and the IC100 [8] was 10 µM. It also gave a Complex formation [3] of 88%, an EC50 [10] of 5600 µM and an EC50 [7] of 2.2 µM. The EC50 [11] was > 5 µM.

In the case of `COc1cc([N+](=O)[O-])ccc1N[C@@H]1c2cc3c(cc2[C@@H](c2cc(OC)c(O)c(OC)c2)[C@H]2C(=O)OC[C@@H]21)OCO3`, the EC50 [1] is reported as > 10 µM, the EC50 [2] is reported as 1.1 µM and the IC100 [8] is reported as > 100 µM. The Complex formation [3] was 83%, the CC50 [9] was > 20 µM and the EC50 [10] was 4000 µM. It also gave an EC50 [7] of 0.63 µM and an EC50 [11] of 5 µM.

In the case of `COc1cc([C@@H]2c3cc4c(cc3[C@@H](Nc3cc([N+](=O)[O-])cc([N+](=O)[O-])c3)[C@H]3COC(=O)[C@H]23)OCO4)cc(OC)c1O`, the EC50 [1] is reported as 26 µM, the EC50 [2] is reported as 10 µM and the IC100 [8] is reported as > 100 µM. The Complex formation [3] was 20%, the EC50 [10] was 17500 µM and the EC50 [7] was > 40 µM. The EC50 [11] was > 5 µM.

With `COc1cc([C@@H]2c3cc4c(cc3[C@H](Nc3cc([N+](=O)[O-])cc([N+](=O)[O-])c3)[C@H]3COC(=O)[C@H]23)OCO4)cc(OC)c1O` the EC50 [1] was > 5 µM, the EC50 [2] was > 10 µM and the IC100 [8] was > 100 µM. The Complex formation [3] was 8%, the EC50 [10] was 7600 µM and the EC50 [7] was > 5 µM. It also gave an EC50 [11] of 2.5 µM.

In the case of `COc1cc([C@@H]2c3cc4c(cc3[C@@H](O[C@@H]3O[C@@H]5CO[C@@H](C)O[C@H]5[C@H](O)[C@H]3O)[C@H]3COC(=O)[C@H]23)OCO4)cc(OC)c1O` [ETOPOSIDE], the ILS at 27 mg/kg/day [12] is reported as 130%, the “Net log change in tumor burden” value [13] is reported as -0.7 and the EC50 [1] is reported as > 5 µM. For the same molecule, the ILS at 40 mg/kg/day [14] was 160%, the “Net log change in tumor burden” value [15] was -3.4 and the EC50 [2] was 2.2 µM. The “Days to tumor doubling” value [16] was >24.1, the “Days to tumor doubling” value [17] was 18.5 and the ILS at 10 mg/kg/day [18] was 90%. It also gave a Complex formation [3] of 100%, a Day of death [19] of 23 and a Day of death [20] of 26. For the same molecule, the CC50 [9] was 20 µM, the Day of death [21] was 19 and the EC50 [5] was 23.8 µM. For the same molecule, the EC50 [6] was 30.6 µM, the “Net log change in tumor burden” value [22] was -5.5 and the EC50 [7] was 1.95 µM. For the same molecule, the EC50 [11] was > 5 µM.

In the case of `COc1cc(N[C@@H]2c3cc4c(cc3[C@@H](c3cc(OC)c(O)c(OC)c3)[C@H]3C(=O)OC[C@@H]32)OCO4)c(C)cc1[N+](=O)[O-]`, the EC50 [1] is reported as > 50 µM, the EC50 [2] is reported as > 50 µM and the Complex formation [3] is reported as 3.5%. For the same molecule, the IC100 [4] was > 100 µM and the EC50 [7] was > 50 µM.

`COc1cc([C@@H]2c3cc4c(cc3[C@@H](Nc3ccc([N+](=O)[O-])cc3)[C@H]3COC(=O)[C@H]23)OCO4)cc(OC)c1O` gave an EC50 [1] of 8.5 µM, an EC50 [2] of 1.5 µM and an IC100 [8] of 10 µM. It also gave a Complex formation [3] of 122%, a CC50 [9] of 1 µM and an EC50 [11] of 28.5 µM.
